Experimental data published in ChEMBL document CHEMBL1122850, “Synthesis of 6-anilino-2-thiouracils and their inhibition of human placenta iodothyronine deiodinase” (J Med Chem, 1985).

How the values were obtained:
[1] = target: T1, Thyroxine 5-deiodinase (Homo sapiens) (UniProt P55073); experiment: Inhibition of Human placenta inner-ring Iodothyronine 5-deiodinase activity measured as rT3 production in presence of DTT concentrations of 1.56 mM
T1 sequence (whole entry): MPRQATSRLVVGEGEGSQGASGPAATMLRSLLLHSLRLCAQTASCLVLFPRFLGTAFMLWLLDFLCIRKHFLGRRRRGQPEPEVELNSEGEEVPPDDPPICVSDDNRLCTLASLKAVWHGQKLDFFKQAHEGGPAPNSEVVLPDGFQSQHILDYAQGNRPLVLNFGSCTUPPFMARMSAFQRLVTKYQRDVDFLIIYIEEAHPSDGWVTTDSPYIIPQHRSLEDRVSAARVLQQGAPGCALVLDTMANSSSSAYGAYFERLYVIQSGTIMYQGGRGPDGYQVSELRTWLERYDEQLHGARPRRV
How it was run: (§1)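 Placenta microsomes (225 μg/tube) incubated with 290 pmol T4 in 0.1 M potassium phosphate–0.01 M EDTA (pH 7.4), 60 min, 37 °C. DTT varied over 0.2–100 mM in place of 0.25 mM. Inhibitor present at 5 mM. rT3 production (pmol/tube) measured by radioimmunoassay and compared with control tubes without inhibitor. Quadruplicate incubations.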

[2] = target: T1, Thyroxine 5-deiodinase (Homo sapiens); experiment: Inhibition of Human placenta inner-ring Iodothyronine 5-deiodinase activity measured as rT3 production in presence of DTT concentrations of 0.2 mM; how it was run: as §1
[3] = target: T1, Thyroxine 5-deiodinase (Homo sapiens); experiment: Inhibition of Human placenta inner-ring Iodothyronine 5-deiodinase activity measured as rT3 production in presence of DTT concentrations of 12.5 mM; how it was run: as §1
[4] = target: T1, Thyroxine 5-deiodinase (Homo sapiens); experiment: Inhibition of Human Placenta Inner-Ring Iodothyronine 5-deiodinase at the compound concentration of 5 mM
How it was run: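 Human placenta microsomal fraction (225 μg/tube) incubated 60 min at 37 °C with 290 pmol T4 in 0.1 M potassium phosphate–0.01 M EDTA, pH 7.4, with 0.25 mM DTT. Inhibitors at 5 mM, diluted from 30 mM stocks in 0.04 M NaOH. rT3 formed measured by radioimmunoassay. Inhibition relative to uninhibited control, quadruplicate incubations.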

[5] = target: T1, Thyroxine 5-deiodinase (Homo sapiens); experiment: Inhibition of Human placenta inner-ring Iodothyronine 5-deiodinase activity measured as rT3 production in presence of DTT concentrations of 100 mM; how it was run: as §1

Structure (SMILES) | rT3 Production [1] [pmol/tube] | rT3 Production [2] [pmol/tube] | rT3 Production [3] [pmol/tube] | inhibition [4] [%] | rT3 Production [5] [pmol/tube]
CCCCc1ccc(Nc2cc(O)nc(S)n2)cc1 | 0.8 | 0.2 | 2.5 | 96 | 4.1
CCc1ccc(Nc2cc(O)nc(S)n2)cc1 |  |  |  | 85 | 
Nc1cc(O)nc(S)n1 |  |  |  | 16 | 
Cn1c(=S)[nH]c(N)c(Cc2ccccc2)c1=O |  |  |  | 79 | 
CCCc1cc(=O)[nH]c(=S)[nH]1 | 13.3 | 2.6 | 43.3 | 29 | 104
Oc1cc(Nc2ccccc2)nc(S)n1 |  |  |  | 31 | 

Further lines, results first:

rT3 Production [1] [pmol/tube] | rT3 Production [2] [pmol/tube] | rT3 Production [3] [pmol/tube] | inhibition [4] [%] | rT3 Production [5] [pmol/tube] | Structure (SMILES)
 |  |  | 0 |  | CCc1ccc(Nc2cc(=O)n(C)c(=S)[nH]2)cc1
 |  |  | 2 |  | CCc1ccc(Nc2cc(=O)[nH]c(=S)n2C)cc1
 |  |  | 20 |  | CCCCc1ccc(Nc2cc(=O)n(C)c(=S)[nH]2)cc1
